{"data": "Experimental data collected from several papers", "read-out": "cell growth or viability", "note": "Lines come from different studies, so protocols differ."}
{"Structure (SMILES)": "C[C@H](NC(=O)[C@H](CC(=O)NCC(C)(C)C)NC(=O)C(=O)c1c[nH]c2ccccc12)C(=O)NCc1ccc(F)cc1F", "cell line": "A-375", "test": "resazurin", "conditions": "48 h", "quantity": "IC50", "result": "8.87 µM"}
{"Structure (SMILES)": "C=C(C)[C@@H]1CC[C@@H](C)C[C@H]1OCc1ccccc1", "cell line": "MDA-MB-231", "test": "MTT", "conditions": "10 µM, 72 h", "quantity": "inhibition", "result": "21.9%"}
{"Structure (SMILES)": "CC(=NNC(=O)COc1ccc2c(C)c(Cc3ccccc3)c(=O)oc2c1C)c1ccc(Br)cc1", "cell line": "MDA-MB-231", "test": "MTT", "conditions": "1000 µg/mL", "quantity": "viability", "result": "15.1%"}
{"Structure (SMILES)": "Cc1c(C(=O)O)ccc2c3n(nc12)[C@@H]1[C@H](C3)N(CC2CC2)[C@@]2(C(=O)Nc3cc(Cl)ccc32)[C@H]1c1cccc(Cl)c1F", "cell line": "hTERT-RPE1", "test": "ATP luminescence", "conditions": "72 h", "quantity": "GI50", "result": "0.021 µM"}
{"Structure (SMILES)": "Cc1c(Cc2ccccc2)c(=O)oc2c(C)c(OCC(=O)NN=Cc3ccc(Cl)cc3)ccc12", "cell line": "MDA-MB-231", "test": "MTT", "conditions": "1000 µg/mL", "quantity": "viability", "result": "17.1%"}
{"Structure (SMILES)": "O=C(C=Cc1ccccc1)Nc1cccc(-c2ccnc(N3CCC(O)CC3)c2)c1", "cell line": "MDA-MB-231", "test": "MTT", "conditions": "5 µM", "quantity": "inhibition", "result": "61.6%"}
{"Structure (SMILES)": "CCNC(=S)NNC(=O)COc1ccc2c(C)c(CC)c(=O)oc2c1C", "cell line": "MDA-MB-231", "test": "MTT", "conditions": "125 µg/mL", "quantity": "viability", "result": "45%"}
{"Structure (SMILES)": "O=C(C=Cc1ccccc1)Nc1cc(-c2ccnc(N3CCC(O)CC3)c2)ccn1", "cell line": "MDA-MB-231", "test": "MTT", "conditions": "72 h", "quantity": "IC50", "result": "0.003 µM"}
{"Structure (SMILES)": "CCc1c(C)c2ccc(OCc3nnc(S)n3N)c(C)c2oc1=O", "cell line": "MDA-MB-231", "test": "MTT", "conditions": "31.25 µg/mL", "quantity": "viability", "result": "94.3%"}
{"Structure (SMILES)": "C[C@@H]1CC[C@@H]([C@](O)(CNCc2ccccc2)COCc2ccc(F)cc2)[C@H](OCc2ccc(F)cc2)C1", "cell line": "MDA-MB-231", "test": "MTT", "conditions": "30 µM, 72 h", "quantity": "inhibition", "result": "101%"}
{"Structure (SMILES)": "C=CCNC(=S)NNC(=O)COc1ccc2c(C)c(CC)c(=O)oc2c1C", "cell line": "MDA-MB-231", "test": "MTT", "conditions": "250 µg/mL", "quantity": "viability", "result": "5.87%"}
{"Structure (SMILES)": "COc1cccc(CNC[C@@](C)(O)[C@@H]2CC[C@@H](C)C[C@H]2OCc2ccccc2)c1", "cell line": "MDA-MB-231", "test": "MTT", "conditions": "30 µM, 72 h", "quantity": "inhibition", "result": "95.3%"}
{"Structure (SMILES)": "CCC[C@H]1NC(=O)[C@H](Cc2cc(Cl)ccc2-c2cnn(C)c2)N(C)C(=O)[C@H](CC(C)C)NC(=O)[C@@H](N(C)C(=O)[C@H](CCCCN2CCOCC2)NC(=O)[C@@H](c2cccnc2)C2CCCCC2)CCCCNC1=O", "cell line": "NCI-H526", "test": "MTT", "conditions": "5 days", "quantity": "GI50", "result": "3.4 µM"}
{"Structure (SMILES)": "C=CC(=O)NC1CCN(c2ncc3ncnc(Nc4ccc(Oc5ccc6c(c5)ncn6C)c(C)c4)c3n2)CC1", "cell line": "Panc 04.03", "quantity": "EC50", "result": "5.19 µM"}
{"Structure (SMILES)": "COc1ccc(CNC[C@](O)(COCc2ccc(OC)cc2)[C@@H]2CC[C@@H](C)C[C@H]2OCc2ccc(OC)cc2)cc1", "cell line": "MDA-MB-231", "test": "MTT", "conditions": "10 µM, 72 h", "quantity": "inhibition", "result": "96.8%"}
